Source: PubChem BioAssay (several laboratories)
Sampled rows, rich in hits. Any-hit rate of the full collection: about 1.6%.
TbMetRS inhib: Trypanosoma brucei MetRS inhibition | purified T. brucei MetRS, ATP depletion, Kinase-Glo luminescence | inhibition, % at 11.9 µM | 360,000 tested, 0.4% active;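 active = inhibition above a per-plate cutoff of the control wells' mean inhibition plus 3 SD, cut at about 5.5% in these data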
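Assay system: T. brucei methionyl-tRNA synthetase, purified | Medium: HEPES buffer with MgCl2, KCl, DTT, spermine, BSA, pyrophosphatase | Compound: 11.9 µM single point | Incubation: 15 min enzyme-compound preincubation, 2 h reaction, 10 min detection, 25 °C | Measured by: Kinase-Glo luciferase luminescence reporting remaining unconsumed ATP | Measure: % inhibition normalized to control-well medians | Replication: Singlicate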
Arrestin-AP2 inh: human beta-arrestin and AP2 interaction inhibition; FITC-arrestin peptide / GST-AP2 beads, flow cytometry; AP2 beta2 appendage carries R879A mutation; inhibition, % at 10 µM; 340,000 tested, 0.31% active;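 active = inhibition above a set limit, near 3 SD of compounds lacking own fluorescence, cut at about 54% in these data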
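System: GST-AP2 R879A glutathione beads | Also added: FITC-arrestin peptide, 50 nM | Times: 12 min plus 1 h, RT | Signal: Bead flow cytometry, FITC channel | Buffer or medium: PBS with 0.05% Tween 20 and 0.1% BSA | Read-out basis: Percent drop in bead-associated FITC signal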
MT1-MMP act inh: blocks activation of human MT1-MMP; HT1080 RFP-PRO-GFP cells, GFP/RFP ratio fluorescence, overnight; percent of plate control window, DMSO zero; GFP/RFP ratio change, % at 20 µM; 360,000 tested, 0.061% active; AID 651647;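 active = GFP/RFP ratio change of at least 30% with cell ATP level not reduced by more than half and red fluorescence within 50% of control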
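Assay system – RFP-PRO-GFP reporter HT1080 cells · Compound dosing – single dose of 20 µM compound, 1% DMSO final · Incubation – overnight compound exposure at 37 °C · Measure – GFP/RFP fluorescence ratio · Benchmarks – DMSO wells and RFP-L50D-GFP cells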
SKN-1 inh: C. elegans SKN-1 inhibition; C. elegans VP596 Pgst-4::GFP/RFP ratio, acrylamide-induced, 24 h; AID 624304; 360,000 tested, 0.49% active; inhibition, % at 21.8 µM;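 active = interference check ratio from 0.5 to 1.5 plus GFP to RFP signal ratio inhibition reaching or exceeding a fixed threshold, cut at about 30% in these data, passing the limit was not always enough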
Rin1 Abl inh: human Rin1-Abl interaction inhibition | AID 588664 | P00519+Q13671 | 360,000 tested, 0.4% active | inhibition, % at 7.35 µM | TR-FRET Rin1/Abl binding, biochemical; in the data active = inhibition above about 5%, passing the limit was not always enough
Each line names hits and unclear results; the compound was inactive in the other large screens.

NC(=O)c1cccc(-c2ccnc3c2CC(C(=O)Nc2cccc(Oc4ccccc4)c2)O3)c1 (stereo not given)	none (no result: Arrestin-AP2 inh)
CN(C)c1ccc(N=Nc2nc3ccccc3n2C)cc1	SKN-1 inh 62
c1ccc2c(c1)OCCc1c-2[nH]c2ccccc12	SKN-1 inh 52
Fc1cc(Cl)cc2ccc(-c3ccccc3)nc12	SKN-1 inh 36 (no result: Arrestin-AP2 inh)
COc1ccc(C(=O)c2ncc(C(F)(F)F)cc2Cl)cc1	none
Clc1ccc2nc(-c3ccc(Br)s3)cn2c1	SKN-1 inh 70
O=C(C=Cc1ccco1)c1ccc2ccccc2c1	SKN-1 inh 63
N#Cc1c2ccc(OCC(N)=O)cc2n2ccccc12	none
COCc1cc(C)nc(SCC(=O)Nc2ccc(C)c(C)c2)c1C#N	SKN-1 inh 45
CN1C(=O)C2(NC(=O)c3ccccc3N2C)c2ccccc21 (stereo not given)	none
CC(C)CC1NC(=O)c2cccnc2-n2c1nc1cc(F)ccc1c2=O (stereo not given)	none (no result: Arrestin-AP2 inh)
O=C(Nc1cccs1)Nc1nnc([C@@H]2C[C@H](O)[C@@H](CO)O2)s1	none (no result: Arrestin-AP2 inh)
CC(C)Cn1c(N)c(C(=O)COC(=O)c2ccccc2C(=O)c2ccccc2)c(=O)n(C)c1=O	none
CCNC(=O)C1(C)CCCN(C(=O)c2cc(-c3ccccc3)cs2)C1 (stereo not given)	none (no result: Arrestin-AP2 inh)
O=C(Nc1ccccc1N1CCCCC1)C1=COCCO1	none
COc1ccc(N=Cc2cc(Cc3ccccc3Cl)cc([N+](=O)[O-])c2O)cc1OC	SKN-1 inh 38
Cc1sc(NC(=O)C2=COCCO2)nc1-c1ccc(Cl)cc1	SKN-1 inh 39
O=C(C1CCN(S(=O)(=O)c2c(Cl)cccc2Cl)CC1)N1CCCC1	SKN-1 inh 35
CCN1/C(=C/c2ccc3cccc(C)c3[n+]2CC)Sc2ccccc21	SKN-1 inh 49
Brc1ccc(-c2csc(-c3ccncc3)n2)cc1	SKN-1 inh 40
N/C(=N\OC(=O)c1ccco1)c1ccc(Br)cc1	SKN-1 inh 50
O=S(=O)(c1ccsc1)N1CC=C(c2ccccc2)CC1	none
Cc1ccc(S(=O)(=O)N2C[C@]3(O)C[C@@H]4C(=O)N(c5ccccc5)C(=O)[C@@H]4C[C@]3(OC(=O)NCC3CCCCC3)C2)cc1	none (no result: Arrestin-AP2 inh)
Cn1c(=O)c2c(-c3ccccc3)n(-c3cccc(O)c3)cc2n(C)c1=O	none (no result: Arrestin-AP2 inh)
Clc1ccc(-c2cn3cccnc3n2)cc1Cl	SKN-1 inh 42
COc1ccc(C2CC(c3ccccc3)=NN2S(=O)(=O)c2ccc(C)cc2)c(OC)c1 (stereo not given)	SKN-1 inh 52
CC(C)C(CCNCc1ccccn1)c1ccc(Cl)cc1 (stereo not given)	SKN-1 inh 38
COC(=O)C1CCN(C(=O)c2cc(S(=O)(=O)N3CCCCC3)ccc2Cl)CC1	none
O=c1[nH]c(Nc2ccccc2Cl)cc2ccccc12	none
Clc1ccc(SCc2cc(-c3ccc(Cl)cc3)on2)cc1	SKN-1 inh 53
CCN1C(=S)SC(=O)C1=C1C=C(C)N(Cc2ccco2)C(C)=C1	none
CC(=O)O[C@H]1[C@@H](O)[C@H](O)[C@H](Oc2c(O)c(C)c3c4c2[C@@H](C)CC[C@@H]4[C@@H](C)C[C@@H]3C=C(C)C)O[C@H]1C	SKN-1 inh 40.4 (no result: Arrestin-AP2 inh)
O=C(Nc1ccc2c(c1)OCO2)c1ccc2c(c1)OCO2	none
COCCCNC(=O)c1ccc2c3c(onc13)-c1ccccc1C2=O	SKN-1 inh 62.1
COC(=O)c1c(NC(=O)C(=O)NCC2CCCO2)sc2c1CC(C)(C)OC2 (stereo not given)	none
N/C(=N\OC(=O)COc1ccc(Cl)cc1)c1cccnc1	SKN-1 inh 37
CCn1c(C)c(C2=CCN(S(=O)(=O)c3ccccc3)CC2)c2ccccc21	SKN-1 inh 54
c1ccc(-c2csc(-c3cccnc3)n2)cc1	SKN-1 inh 42
COc1ccc(/C=N/c2oc(C)c(C)c2C#N)c(OC)c1	none
CCOc1ccc(CCNC(=O)CCc2nc3ccccc3[nH]2)cc1OCC	none
C=CCn1c(SCC(=O)c2c(N)n(C)c(=O)n(C)c2=O)nnc1-c1ccoc1C	SKN-1 inh 35
O=C1/C(=C/c2ccccc2)CCCc2ccccc21	SKN-1 inh 47
Cc1nc2ccc(C(=O)N(C)Cc3ccco3)cn2c1N(C)C(=O)CCc1ccccc1	none (no result: Arrestin-AP2 inh)
CN(C)c1ccc(N=Nc2ccc(C(=O)O)cc2)cc1	SKN-1 inh 40.6
CCOC(=O)c1cc2c(c(CCO)n1)[C@@H](CCO)N(S(=O)(=O)C(C)(C)C)C2	none
O=C1/C(=C/c2cccs2)SC(=S)N1NS(=O)(=O)c1ccccc1	none
COc1cc(CCC(=O)OCC(=O)Nc2ccc(Br)cc2F)cc(OC)c1OC	none
C/C(=N\OCc1ccc(C#N)cc1)c1cc2ccccc2o1	SKN-1 inh 54
O=C(C[C@@H]1CC[C@H](NS(=O)(=O)c2ccccc2F)[C@@H](CO)O1)NCCCN1CCOCC1	none (no result: Arrestin-AP2 inh, Rin1 Abl inh)
CCNC(=O)C1(C)CCCN(C(=O)c2ccc(F)c(C)c2)C1 (stereo not given)	none (no result: Arrestin-AP2 inh)
CN(C(=O)C1Cc2c(-c3ccc(Cl)cc3)ccnc2O1)c1ccccc1 (stereo not given)	none (no result: Arrestin-AP2 inh)
COCCCN(C(=O)CCOc1ccccc1C)c1c(N)n(Cc2ccccc2)c(=O)[nH]c1=O	none
Clc1ccsc1-c1ccc2ccccc2n1	SKN-1 inh 89.7
O=C(/C=C/Nc1ccc(F)c(F)c1)c1cccs1	SKN-1 inh 44
CC(=O)NC(c1cccs1)c1cc([N+](=O)[O-])c2cccnc2c1O (stereo not given)	Rin1 Abl inh 17 (no result: Arrestin-AP2 inh)
Cc1ccc(S(=O)(=O)/N=C2/C=C(Sc3ncn[nH]3)C(=O)c3ccccc32)cc1	Rin1 Abl inh 17
CN(C(=O)c1cc2c(=O)n3ccccc3nc2n1C)C1CCCCC1	none
Cc1nc(NC(=O)C(C)(C)C)sc1C(=O)Cn1cc(CCCC#N)nn1	none (no result: Arrestin-AP2 inh, Rin1 Abl inh)
CC(=O)N1/C(=C/c2ccc(N(C)C)cc2)C(=O)c2ccccc21	SKN-1 inh 35
CN(Cc1ccccc1)C(=O)c1ncn2c1c(=O)[nH]c1cccnc12	none (no result: Arrestin-AP2 inh)
Cc1ccc(C)c(N2CCN(C(C(=O)NC3CCCC3)C(C)C)CC2)c1 (stereo not given)	none (no result: Arrestin-AP2 inh, Rin1 Abl inh)
COc1ccc(C=NNc2ccc([N+](=O)[O-])cc2S(=O)(=O)Nc2ccccc2C(=O)O)cc1OC	none
CCOC(=O)N1CCN(C(=O)c2ccc(CS(=O)c3cccc(C)c3)o2)CC1 (stereo not given)	none (no result: Arrestin-AP2 inh)
FCCCOc1ccc(-c2ccnc(-c3ccccc3)n2)cc1	SKN-1 inh 57
COc1ccc(/C(N)=N/OC(=O)c2ccco2)cc1	SKN-1 inh 51
O=C(Nc1csc(Cl)c1)c1ccccc1	SKN-1 inh 42.0
